In ChEMBL document CHEMBL1138638, “Azepinone as a conformational constraint in the design of kappa-opioid receptor agonists” (Bioorg Med Chem Lett, 2004):

Tests used:
[1] = molecular target: T1, Delta-type opioid receptor (Homo sapiens, UniProt P41143); test: Inhibition percent of compound towards human Delta opioid receptor; set-up: concentration or dose not given beside the values; details: concentration not given here
Mu-type opioid receptor [2] = molecular target: T2, Mu-type opioid receptor (Homo sapiens, UniProt P35372); test: Inhibition percent of compound towards human Mu opioid receptor; set-up: concentration or dose not given beside the values; details: concentration not given here
T2 sequence (P35372 whole entry): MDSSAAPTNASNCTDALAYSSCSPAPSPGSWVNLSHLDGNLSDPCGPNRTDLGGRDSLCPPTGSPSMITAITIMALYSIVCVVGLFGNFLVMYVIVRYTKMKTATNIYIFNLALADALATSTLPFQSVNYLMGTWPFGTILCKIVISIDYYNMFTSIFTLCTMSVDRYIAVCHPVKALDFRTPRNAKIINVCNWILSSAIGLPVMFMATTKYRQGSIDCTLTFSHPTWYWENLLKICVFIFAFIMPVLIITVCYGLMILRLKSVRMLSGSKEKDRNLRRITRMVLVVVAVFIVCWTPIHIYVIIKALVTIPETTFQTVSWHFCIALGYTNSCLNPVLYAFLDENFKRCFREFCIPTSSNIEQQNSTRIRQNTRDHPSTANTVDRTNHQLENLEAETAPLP

[3] = molecular target: T3, Kappa-type opioid receptor (Homo sapiens, UniProt P41145); test: Binding affinity for human Kappa opioid receptor
T3 sequence (P41145 whole entry): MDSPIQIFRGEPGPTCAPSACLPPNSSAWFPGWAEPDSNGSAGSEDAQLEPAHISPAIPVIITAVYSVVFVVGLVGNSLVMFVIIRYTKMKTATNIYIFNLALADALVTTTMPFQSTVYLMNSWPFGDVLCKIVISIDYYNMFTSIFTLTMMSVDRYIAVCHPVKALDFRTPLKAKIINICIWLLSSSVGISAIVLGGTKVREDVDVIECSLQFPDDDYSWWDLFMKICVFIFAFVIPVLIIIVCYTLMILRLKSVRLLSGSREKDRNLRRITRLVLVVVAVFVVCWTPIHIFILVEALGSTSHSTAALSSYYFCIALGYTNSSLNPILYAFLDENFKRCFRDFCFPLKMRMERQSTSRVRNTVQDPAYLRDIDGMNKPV

[4] = molecular target: T1, Delta-type opioid receptor; test: Binding affinity for human Delta opioid receptor
[5] = molecular target: T3, Kappa-type opioid receptor; test: Binding affinity for human Opioid receptor kappa 1
[6] = molecular target: Opioid receptors; mu & kappa (Homo sapiens) (UniProt P41145+P35372); test: Selectivity for kappa opioid receptor over mu opioid receptor; assay type: protein assay
Opioid receptors; mu & kappa (Homo sapiens), sequence (P35372 whole entry, looked up): as the sequence (P35372 whole entry) above
Opioid receptors; mu & kappa (Homo sapiens), sequence (P41145 whole entry, looked up): as the sequence (P41145 whole entry) above

[7] = molecular target: Opioid receptors; delta & kappa (Homo sapiens) (UniProt P41145+P41143); test: Selectivity for kappa opioid receptor over delta opioid receptor; assay type: protein assay
Opioid receptors; delta & kappa (Homo sapiens), sequence (P41143 whole entry, looked up): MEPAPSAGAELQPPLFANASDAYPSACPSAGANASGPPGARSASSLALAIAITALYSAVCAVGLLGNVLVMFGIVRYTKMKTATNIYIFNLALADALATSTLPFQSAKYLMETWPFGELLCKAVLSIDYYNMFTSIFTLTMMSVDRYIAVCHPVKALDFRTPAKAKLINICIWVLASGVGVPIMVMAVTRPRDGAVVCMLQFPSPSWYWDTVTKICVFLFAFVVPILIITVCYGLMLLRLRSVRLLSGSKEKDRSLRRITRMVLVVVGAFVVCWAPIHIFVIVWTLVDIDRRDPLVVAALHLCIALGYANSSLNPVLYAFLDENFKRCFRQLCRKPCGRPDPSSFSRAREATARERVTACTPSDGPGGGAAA
Opioid receptors; delta & kappa (Homo sapiens), sequence (P41145 whole entry, looked up): as the sequence (P41145 whole entry) above

Mus musculus [8] = test: Effective dose required to induce sedation was determined in mouse when administered orally; assay type: functional; details: po
Summary of the method: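 Mice placed on a raised plastic platform (11 × 7.5 × 3 cm). Latency to step fully off the platform was timed before oral dosing (baseline sedation latency) and 30 min after. ED50 reported with range in parentheses.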

Mus musculus [9] = test: Effective dose required to inhibit acetic acid induced writhing in mouse when administered orally; assay type: functional; details: po
Summary of the method: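 Mice dosed orally with vehicle or test agent; 15 min later given 0.6% acetic acid intraperitoneally. Writhes counted over a 10 min period starting 5 min after the acid injection. ED50 reported with range in parentheses.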

Rattus norvegicus [10] = test: Effective dose required to inhibit formalin induced flinching in rat as a measure of antinociception activity when administered orally; assay type: functional; details: po
Rattus norvegicus [11] = species: Rattus norvegicus; test: Percent inhibition of rotarod performance based on the comparison of baseline and post-treatment rotarod latencies; assay type: functional
Mu-type opioid receptor [12] = molecular target: T2, Mu-type opioid receptor; test: Binding affinity for human Mu opioid receptor

T1 sequence (P41143 whole entry): as the sequence (P41143 whole entry, looked up) above

O=C1C(Oc2ccc(Cl)c(Cl)c2)CC=CCN1C(CN1CCCC1)c1ccccc1 (stereo not drawn)
inhibition [1]: < 60%
inhibition (Mu-type opioid receptor [2]): < 60%
Ki [3]: 2.6 nM

O=C1C(c2ccc(C(F)(F)F)cc2)CC=CCN1C(CN1CCCC1)c1ccccc1 (stereo not drawn)
inhibition (Mu-type opioid receptor [2]): < 60%
Ki [4]: 1000 nM
Ki [3]: 0.72 nM

O=C1[C@@H](c2ccc(Cl)cc2)CC=CCN1C(CN1CCCC1)c1ccccc1 (stereo partly drawn)
inhibition [1]: < 60%
inhibition (Mu-type opioid receptor [2]): < 60%
Ki [3]: 35 nM

COc1ccc(C2CC=CCN(C(CN3CCCC3)c3ccccc3)C2=O)cc1 (stereo not drawn)
inhibition [1]: < 60%
inhibition (Mu-type opioid receptor [2]): < 60%
Ki [3]: 22 nM

O=C1[C@@H](c2ccc(Cl)c(Cl)c2)CC=CCN1C(CN1CCCC1)c1ccccc1 (stereo partly drawn)
inhibition [1]: < 60%
inhibition (Mu-type opioid receptor [2]): < 60%
Ki [5]: 17 nM

O=C1[C@H](c2ccc(Cl)c(Cl)c2)CC=CCN1[C@H](CN1CC[C@H](O)C1)c1ccccc1
Selectivity [6]: 1000
Selectivity [7]: 1000
Ki [3]: 0.2 nM

O=C1C(c2ccc(Cl)c(Cl)c2)CC=CCN1C(CN1CCCC1)c1ccccc1 (stereo not drawn)
ED50 (Mus musculus [8]): 48 mg/kg
ED50 (Mus musculus [9]): 1.6 mg/kg
ED50 (Rattus norvegicus [10]): 2.7 mg/kg
Inhibition (Rattus norvegicus [11]): 54%
Ki [4]: 370 nM
Ki [5]: 0.34 nM
Ki (Mu-type opioid receptor [12]): 1000 nM

O=C1C(c2cccc(S(=O)(=O)N3CCCC3)c2)CC=CCN1C(CN1CCCC1)c1ccccc1 (stereo not drawn)
inhibition [1]: < 60%
inhibition (Mu-type opioid receptor [2]): < 60%
Ki [3]: 1900 nM

CN(C(=O)Cc1ccc(Cl)c(Cl)c1)C(CN1CCCC1)c1ccccc1 (stereo not drawn)
ED50 (Mus musculus [8]): 7.5 mg/kg

O=C1[C@H](c2ccc(Cl)c(Cl)c2)CC=CCN1[C@H](CN1CCCC1)c1ccccc1
Selectivity [6]: 1000
Selectivity [7]: 1000
Ki [3]: 12 nM

O=C1C(c2ccc(Cl)cc2)CC=CCN1C(CN1CCCC1)c1ccccc1 (stereo not drawn)
inhibition [1]: < 60%
inhibition (Mu-type opioid receptor [2]): < 60%
Ki [5]: 2 nM

COc1ccc([C@H]2CC=CCN(C(CN3CCCC3)c3ccccc3)C2=O)cc1 (stereo partly drawn)
inhibition [1]: < 60%
inhibition (Mu-type opioid receptor [2]): < 60%
Ki [3]: 800 nM
